Source: ChEMBL document CHEMBL1155733, “Flavonoid, iridoid, and lignan glycosides from Putoria calabrica” (J Nat Prod, 2001)
Active and inactive are the calls of the source. The rule behind the calls is not given here.

Species on record: Homo sapiens
Experiment: Antioxidant activity assessed as radical scavenging activity in FMLP-stimulated human PMNC up to 30 uM by chemiluminescence assay
Format: functional
Outline: (§1)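 Human PMNs in HBSS (5 × 10⁶ cells/ml) preincubated 30 min at 37 °C with luminol (0.2 mM, as added) and test solution (ethanol stock diluted in HBSS). Stimulated with FMLP (0.5 μM, as added). Luminol-enhanced chemiluminescence recorded in cpm for 15 min at 37 °C. Area under the curve expressed as % of compound-free control; five measurements per concentration, averaged. Quercetin served as positive control.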

Row | Compound | Activity
1 | CC(=O)OCC1=C[C@@H]2OC(=O)C3=CO[C@@H](O[C@@H]4O[C@H](CO)[C@@H](O)[C@H](O)[C@H]4O)[C@H]1[C@@H]32 | inactive
2 | COc1cc(C[C@H]2CO[C@@H](c3ccc(O[C@@H]4O[C@H](CO)[C@@H](O)[C@H](O)[C@H]4O)c(OC)c3)[C@H]2CO)ccc1O[C@@H]1O[C@H](CO)[C@@H](O)[C@H](O)[C@H]1O | inactive
3 | CC(=O)OCC1=C[C@H](O)[C@@H]2C(C(=O)O)=CO[C@@H](O[C@H]3O[C@@H](CO)[C@H](O)[C@@H](O)[C@@H]3O)[C@H]12 | inactive
4 | CSC(=O)OCC1=C[C@@H]2OC(=O)C3=CO[C@@H](O[C@@H]4O[C@H](CO)[C@@H](O)[C@H](O)[C@H]4O)[C@H]1[C@@H]32 | inactive
5 | CSC(=O)OCC1=C[C@H](O)[C@H]2C(C(=O)O)=CO[C@@H](O[C@@H]3O[C@@H](CO)[C@@H](O)[C@@H](O)[C@H]3O)[C@H]12 | inactive
6 | O=C(O)C1=CO[C@@H](O[C@@H]2O[C@H](CO)[C@@H](O)[C@H](O)[C@H]2O)[C@@H]2C(CO)=C[C@@H](O)[C@H]12 | inactive
7 | COc1cc([C@H]2OC[C@H]3[C@@H]2CO[C@@H]3c2cc(OC)c(O[C@@H]3O[C@H](CO)[C@@H](O)[C@H](O)[C@H]3O)c(OC)c2)cc(OC)c1O[C@@H]1O[C@H](CO)[C@@H](O)[C@H](O)[C@H]1O | inactive
8 | O=C1O[C@H]2C=C(CO)[C@H]3[C@H](O[C@@H]4O[C@H](CO)[C@@H](O)[C@H](O)[C@H]4O)OC=C1[C@H]32 | inactive
9 | O=C(O)C1=CO[C@@H](O[C@@H]2O[C@H](CO)[C@@H](O)[C@H](O)[C@H]2O)[C@@H]2C(CO)=CC[C@H]12 | inactive

Test system: not listed separately
Experiment: Antioxidant activity assessed as radical scavenging activity in FMLP-stimulated human PMNC by chemiluminescence assay
Format: functional
Outline: as §1

Row | IC50 | Compound
10 | 0.3 µM | C[C@@H]1O[C@@H](O[C@H]2[C@H](Oc3c(-c4ccc(O)c(O)c4)oc4cc(O[C@@H]5O[C@H](CO)[C@@H](O)[C@H](O)[C@H]5O)cc(O)c4c3=O)OC[C@H](O)[C@@H]2O)[C@H](O)[C@H](O)[C@H]1OC(=O)/C=C/c1ccc(O)c(O)c1 [CALABRICOSIDE B]
11 | 0.25 µM | C[C@@H]1O[C@@H](O[C@H]2[C@H](Oc3c(-c4ccc(O)c(O)c4)oc4cc(O[C@@H]5O[C@H](CO)[C@@H](O)[C@H](O)[C@H]5O)cc(O)c4c3=O)OC[C@H](O)[C@@H]2O)[C@H](O)[C@H](O)[C@H]1O [CALABRICOSIDE A]

Row | Compound | IC50
12 | O=c1c(O)c(-c2ccc(O)c(O)c2)oc2cc(O)cc(O)c12 [QUERCETIN] | 0.5 µM
